Reference: ChEMBL document CHEMBL1132248, “2,4-Diphenyl furan diamidines as novel anti-Pneumocystis carinii pneumonia agents” (J Med Chem, 1999)
“And” between values parts separate entries of the source, which are not always exact repeats. Equal values may be shown once.

Experiments:
Nucleic Acid [1] = system: Nucleic Acid
[2] = The compound was tested for the increase in thermal melting of d(CGCGAATTCGCG)2.
Nucleic Acid [3] = system: Nucleic Acid; remark: listed apart in the source
Rattus norvegicus [4] = assay: Percentage control of Pneumocystis carinii pneumonia in immunosuppressed rat at 22 uM/Kg/d administered intravenously; assay type: functional
Summary of the method: (§1)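 Immunosuppressed rats with Pneumocystis carinii pneumonia were given test agent intravenously. The read-out was cysts per g of lung tissue, expressed as percent of pooled saline-treated controls (n = 46). Values below 1% of control fall within experimental error.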

Rattus norvegicus [5] = assay: Toxicity in immunosuppressed rat after administration of 10 uM/Kg/d.; assay type: organism-based; conditions: in vivo
Summary of the method: (§2)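 Immunosuppressed rats with Pneumocystis carinii pneumonia; compounds given intravenously at the daily dose named in each line. Toxicity scored on a five-level scale from 0 to 5+; the paper calls the scores anecdotal rather than definitive. The same study scored lung cysts per gram against pooled saline controls (n = 46).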

Rattus norvegicus [6] = assay: Percentage control of Pneumocystis carinii pneumonia in immunosuppressed rat at 10 uM/Kg/d administered intravenously; assay type: functional
Summary of the method: as §1

Rattus norvegicus [7] = assay: Toxicity in immunosuppressed rat after administration of 10 uM/Kg/d; assay type: organism-based; conditions: in vivo
Summary of the method: as §2

Rattus norvegicus [8] = assay: Percentage control of Pneumocystis carinii pneumonia in immunosuppressed rat at 0.25 uM/Kg/d administered intravenously; assay type: functional
Summary of the method: as §1

Rattus norvegicus [9] = assay: Percentage control of Pneumocystis carinii pneumonia in immunosuppressed rat at 5 uM/Kg/d administered intravenously; assay type: functional
Summary of the method: as §1

Rattus norvegicus [10] = assay: Percentage control of Pneumocystis carinii pneumonia in immunosuppressed rat at 20 uM/Kg/d administered intravenously; assay type: functional
Summary of the method: as §1

Rattus norvegicus [11] = assay: Toxicity in immunosuppressed rat after administration of 1 uM/kg/day; assay type: organism-based; conditions: in vivo
Summary of the method: as §2

Rattus norvegicus [12] = assay: Toxicity in immunosuppressed rat after administration of 5 uM/Kg/d; assay type: organism-based; conditions: in vivo
Summary of the method: as §2

Rattus norvegicus [13] = assay: Toxicity in immunosuppressed rat after administration of 0.2 5 uM/Kg/d; assay type: organism-based; conditions: in vivo
Summary of the method: as §2

Rattus norvegicus [14] = assay: Toxicity in immunosuppressed rat after administration of 1 uM/Kg/d.; assay type: organism-based; conditions: in vivo
Summary of the method: as §2

Rattus norvegicus [15] = assay: Percentage control of Pneumocystis carinii pneumonia in immunosuppressed rat at 1 uM/Kg/d administered intravenously; assay type: functional
Summary of the method: as §1

Rattus norvegicus [16] = assay: Percentage control of Pneumocystis carinii pneumonia in immunosuppressed rat at 10 uM/Kg/d administered intravenously.; assay type: functional
Summary of the method: as §1

`c1cc(-c2coc(-c3ccc(C4=NCCN4)cc3)c2)ccc1C1=NCCN1` showed a ΔTm (Nucleic Acid [1]) of 16.8 and a ΔTm [2] of 7.2.
Molecule `N=C(N)c1ccc(OCCCCCOc2ccc(C(=N)N)cc2)cc1` [PENTAMIDINE] has a ΔTm (Nucleic Acid [3]) of 12.6, a ΔTm [2] of 4.8 and a Control (Rattus norvegicus [4]) of 2.3%.
With `Cc1oc(-c2ccc(/C(N)=N\C(C)C)cc2)c(C)c1-c1ccc(/C(N)=N\C(C)C)cc1.Cl.Cl` the ΔTm (Nucleic Acid [1]) was 12.5, the ΔTm [2] was 5.4 and the Toxicity (Rattus norvegicus [5]) was 0. For the same molecule, the Control (Rattus norvegicus [6]) was 24.43%.
`CC(C)/N=C(/N)c1ccc(-c2coc(-c3ccc(/C(N)=N\C(C)C)cc3)c2)cc1.Cl.Cl` showed a Toxicity (Rattus norvegicus [7]) of 0, a Control (Rattus norvegicus [8]) of 110.5% and a ΔTm (Nucleic Acid [1]) of 17.6. The Control (Rattus norvegicus [9]) was 0.08%, the Control (Rattus norvegicus [10]) was 0% and the Toxicity (Rattus norvegicus [11]) was 0. For the same molecule, the ΔTm [2] was 10.9, the Toxicity (Rattus norvegicus [12]) was 0 and the Toxicity (Rattus norvegicus [13]) was 0. The Control (Rattus norvegicus [6]) was 0.04% and 0.08%.
Molecule `CC(C)C/N=C(/N)c1ccc(-c2coc(-c3ccc(/C(N)=N\CC(C)C)cc3)c2)cc1` has a ΔTm (Nucleic Acid [1]) of 20.4 and a ΔTm [2] of 9.3.
`Cl.Cl.N=C(NC1CCCC1)c1ccc(-c2coc(-c3ccc(C(=N)NC4CCCC4)cc3)c2)cc1` showed a ΔTm (Nucleic Acid [1]) of 20.4, a ΔTm [2] of 13.6 and a Toxicity (Rattus norvegicus [14]) of 0. It also gave a Toxicity (Rattus norvegicus [5]) of 0, a Control (Rattus norvegicus [6]) of 0.16% and a Control (Rattus norvegicus [15]) of 1.79%.
With `Cl.Cl.N=C(N)c1ccc(-c2coc(-c3ccc(C(=N)N)cc3)c2)cc1` the Toxicity (Rattus norvegicus [7]) was 0, the ΔTm (Nucleic Acid [1]) was 19 and the ΔTm [2] was 9.1. For the same molecule, the Control (Rattus norvegicus [6]) was 0.3%.
`Cl.Cl.N=C(NC1CC1)c1ccc(-c2coc(-c3ccc(C(=N)NC4CC4)cc3)c2)cc1` showed a Control (Rattus norvegicus [16]) of 0.01%, a ΔTm (Nucleic Acid [1]) of 23.2 and a ΔTm [2] of 10.9. The Toxicity (Rattus norvegicus [5]) was 0.
`Cc1oc(-c2ccc(C(=N)N)cc2)c(C)c1-c1ccc(C(=N)N)cc1.Cl.Cl` gave a ΔTm (Nucleic Acid [1]) of 17, a ΔTm [2] of 6.5 and a Control (Rattus norvegicus [6]) of 0.89%.
